Laboratory results reported in ChEMBL document CHEMBL3616436, “Synthesis, cytotoxicity and antimicrobial activity of thiourea derivatives incorporating 3-(trifluoromethyl)phenyl moiety” (Eur J Med Chem, 2015).
≈ marks a conversion by molar mass, not a printed value. Calls of active or inactive are those of the source. The rule behind the calls is not given here.

Experiments:
[1] = system: Staphylococcus epidermidis; assay: Antimicrobial activity against hospital methicillin-resistant Staphylococcus epidermidis 16/04 after 18 hrs by twofold serial microdilution method; type: functional; settings: 16/04, 18 h
Method in brief: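 Twofold serial microdilution in Mueller-Hinton broth. Compound stock was made in DMSO and diluted in sterile water. Tested range was 0.125–512 µg/mL. Final inoculum was 10^5 CFU/mL. Plates were incubated 18 h at 35 °C. MIC is the lowest concentration preventing visible growth.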

Coxsackievirus B5 = assay: Antiviral activity against Human coxsackievirus B5 ATCC VR-29 infected in African green monkey Vero 76 cells assessed as reduction of virus-plaque formation after 3 days by crystal violet staining; type: functional, organism-based; settings: Enterovirus B, ATCC VR-29, Vero, 72 h
Method in brief: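 Plaque reduction: Vero-76 at 2x10^5 cells/well grown to confluent monolayers, infected 2 h at 50–100 PFU/well; after removing unadsorbed virus, overlay of D-MEM, 1% inactivated FBS, 0.75% methylcellulose with or without serial compound dilutions; 3 days at 37°C, fixed and stained with crystal violet in 50% ethanol, plaques counted; EC50 by linear regression.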

[2] = system: Staphylococcus epidermidis; assay: Inhibition of biofilm formation in Staphylococcus epidermidis ATCC 12228 at 4 ug/ml after 24 hrs using MTT staining by spectrophotometer analysis; type: functional; settings: ATCC 12228, 24 h
Method in brief: (§1)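 Methicillin-resistant hospital isolates or ATCC strains of S. epidermidis were grown overnight in tryptone soy broth with 0.5% glucose. Inoculum of 10^7 CFU/mL was mixed 1:1 with compound in TSB-glucose and incubated 24 h at 37 °C. Non-adherent cells were washed off with PBS, and wells were stained with MTT (0.5% in PBS) for 2 h at 37 °C. Stain was solubilized in DMSO/glycine buffer and read at A554. Inhibition is relative to drug-free control; quadruplicates.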

[3] = molecular target: T1, Topoisomerase IV (Staphylococcus aureus) (UniProt P0C1U9+P0C1S7); assay: Inhibition of decatenation activity of DNA topoisomerase 4 in Staphylococcus aureus ATCC 29213 using kDNA as substrate at 32 ug/ml […] using ethidium bromide staining by agarose gel electrophoresis; type: protein-complex assay
[4] = molecular target: T1, Topoisomerase IV (Staphylococcus aureus); assay: Inhibition of decatenation activity of DNA topoisomerase 4 in hospital methicillin-resistant Staphylococcus aureus 54/05 using kDNA as substrate at 32 ug/ml after 1 hr using ethidium bromide staining by agarose gel electrophoresis; type: protein-complex assay
[5] = molecular target: T1, Topoisomerase IV (Staphylococcus aureus); assay: Inhibition of decatenation activity of DNA topoisomerase 4 in hospital methicillin-resistant Staphylococcus aureus 573/11 using kDNA as substrate at 1 to 4 ug/ml after 1 hr using ethidium bromide staining by agarose gel electrophoresis; type: protein-complex assay
[6] = system: Staphylococcus epidermidis; assay: Inhibition of biofilm formation in Staphylococcus epidermidis 31/04 after 24 hrs using MTT staining by spectrophotometer analysis; type: functional, organism-based; settings: 31/04, 24 h
[7] = system: Staphylococcus epidermidis; assay: Inhibition of biofilm formation in Staphylococcus epidermidis […]/[…] after 24 hrs using MTT staining by spectrophotometer analysis; type: functional, organism-based; settings: 16/04, 24 h
[8] = molecular target: T2, DNA topoisomerase 4 (Staphylococcus epidermidis) (UniProt Q5HPI6+Q5HPI5); assay: Inhibition of decatenation activity of DNA topoisomerase 4 in Staphylococcus epidermidis ATCC 12228 using kDNA as substrate at 1 to 4 ug/ml after 1 hr using ethidium bromide staining by agarose gel electrophoresis; type: protein assay
T2 sequence (Q5HPI5 whole entry, looked up): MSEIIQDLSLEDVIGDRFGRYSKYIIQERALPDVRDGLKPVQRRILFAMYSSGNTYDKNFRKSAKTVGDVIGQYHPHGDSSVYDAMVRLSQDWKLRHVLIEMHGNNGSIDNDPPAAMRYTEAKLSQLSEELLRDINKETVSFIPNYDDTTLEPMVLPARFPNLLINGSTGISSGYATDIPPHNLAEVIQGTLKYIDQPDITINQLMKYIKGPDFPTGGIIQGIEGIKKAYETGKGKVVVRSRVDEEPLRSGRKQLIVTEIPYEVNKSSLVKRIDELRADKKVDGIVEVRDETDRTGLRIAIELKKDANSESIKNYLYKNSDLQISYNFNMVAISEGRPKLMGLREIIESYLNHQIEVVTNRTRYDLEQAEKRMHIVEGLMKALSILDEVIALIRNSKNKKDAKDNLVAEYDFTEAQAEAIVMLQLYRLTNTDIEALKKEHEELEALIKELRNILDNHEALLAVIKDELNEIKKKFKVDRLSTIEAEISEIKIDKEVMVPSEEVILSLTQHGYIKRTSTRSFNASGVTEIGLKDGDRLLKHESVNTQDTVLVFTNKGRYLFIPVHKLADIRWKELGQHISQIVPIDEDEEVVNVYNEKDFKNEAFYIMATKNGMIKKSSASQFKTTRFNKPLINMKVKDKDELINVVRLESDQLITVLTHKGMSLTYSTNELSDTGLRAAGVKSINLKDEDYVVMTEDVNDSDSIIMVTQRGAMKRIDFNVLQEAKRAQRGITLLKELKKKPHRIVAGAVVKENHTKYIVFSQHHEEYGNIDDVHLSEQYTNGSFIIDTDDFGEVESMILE
T2 sequence (Q5HPI6 whole entry, looked up): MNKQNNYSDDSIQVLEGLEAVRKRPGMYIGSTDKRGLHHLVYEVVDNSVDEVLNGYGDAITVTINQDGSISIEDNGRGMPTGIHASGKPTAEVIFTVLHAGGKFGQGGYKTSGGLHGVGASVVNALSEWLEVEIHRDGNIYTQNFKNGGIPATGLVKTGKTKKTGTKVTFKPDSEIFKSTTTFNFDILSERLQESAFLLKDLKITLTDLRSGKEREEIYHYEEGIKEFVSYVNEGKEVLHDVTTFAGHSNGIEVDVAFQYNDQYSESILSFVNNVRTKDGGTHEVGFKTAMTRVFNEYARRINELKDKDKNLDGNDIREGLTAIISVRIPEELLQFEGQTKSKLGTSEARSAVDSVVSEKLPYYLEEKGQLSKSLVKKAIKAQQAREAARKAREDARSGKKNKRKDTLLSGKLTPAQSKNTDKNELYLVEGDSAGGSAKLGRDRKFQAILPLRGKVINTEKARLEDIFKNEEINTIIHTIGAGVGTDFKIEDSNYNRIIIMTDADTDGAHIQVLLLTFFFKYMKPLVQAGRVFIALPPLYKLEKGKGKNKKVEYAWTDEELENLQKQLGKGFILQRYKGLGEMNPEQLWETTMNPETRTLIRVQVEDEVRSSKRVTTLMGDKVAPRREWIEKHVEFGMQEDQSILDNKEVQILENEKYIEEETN

[9] = molecular target: T2, DNA topoisomerase 4 (Staphylococcus epidermidis); assay: Inhibition of decatenation activity of DNA topoisomerase 4 in hospital methicillin-resistant Staphylococcus epidermidis 62/04 using kDNA as substrate at 1 to 4 ug/ml after 1 hr using ethidium bromide staining by agarose gel electrophoresis; type: protein assay
[10] = system: Staphylococcus epidermidis; assay: Inhibition of biofilm formation in Staphylococcus epidermidis 31/04 at 4 ug/ml after 24 hrs using MTT staining by spectrophotometer analysis; type: functional; settings: 31/04, 24 h; method in brief: as §1
[11] = molecular target: T2, DNA topoisomerase 4 (Staphylococcus epidermidis); assay: Inhibition of decatenation activity of DNA topoisomerase 4 in hospital methicillin-resistant Staphylococcus epidermidis 151/04 using kDNA as substrate at 1 to 4 ug/ml after 1 hr using ethidium bromide staining by agarose gel electrophoresis; type: protein assay
[12] = molecular target: T1, Topoisomerase IV (Staphylococcus aureus); assay: Inhibition of decatenation activity of DNA topoisomerase 4 in hospital methicillin-resistant Staphylococcus aureus 79/05 using kDNA as substrate at 1 to 4 ug/ml after 1 hr using ethidium bromide staining by agarose gel electrophoresis; type: protein-complex assay
[13] = molecular target: T2, DNA topoisomerase 4 (Staphylococcus epidermidis); assay: Inhibition of decatenation activity of DNA topoisomerase 4 in Staphylococcus epidermidis ATCC 35984 using kDNA as substrate at 1 to 4 ug/ml after 1 hr using ethidium bromide staining by agarose gel electrophoresis; type: protein assay
[14] = molecular target: T1, Topoisomerase IV (Staphylococcus aureus); assay: Inhibition of decatenation activity of DNA topoisomerase 4 in hospital methicillin-resistant Staphylococcus aureus 57/05 using kDNA as substrate at 1 to 4 ug/ml after 1 hr using ethidium bromide staining by agarose gel electrophoresis; type: protein-complex assay
[15] = molecular target: T1, Topoisomerase IV (Staphylococcus aureus); assay: Inhibition of decatenation activity of DNA topoisomerase 4 in hospital methicillin-resistant Staphylococcus aureus 53/05 using kDNA as substrate at 32 ug/ml after 1 hr using ethidium bromide staining by agarose gel electrophoresis; type: protein-complex assay
[16] = molecular target: T1, Topoisomerase IV (Staphylococcus aureus); assay: Inhibition of decatenation activity of DNA topoisomerase 4 in Staphylococcus aureus ATCC 6538 using kDNA as substrate at 32 ug/ml […] using ethidium bromide staining by agarose gel electrophoresis; type: protein-complex assay
[17] = system: Staphylococcus epidermidis; assay: Inhibition of biofilm formation in Staphylococcus epidermidis 23/04 after 24 hrs using MTT staining by spectrophotometer analysis; type: functional, organism-based; settings: 23/04, 24 h
[18] = molecular target: T2, DNA topoisomerase 4 (Staphylococcus epidermidis); assay: Inhibition of decatenation activity of DNA topoisomerase 4 in hospital methicillin-resistant Staphylococcus epidermidis 31/04 using kDNA as substrate at 1 to 4 ug/ml after 1 hr using ethidium bromide staining by agarose gel electrophoresis; type: protein assay
[19] = molecular target: T1, Topoisomerase IV (Staphylococcus aureus); assay: Inhibition of decatenation activity of DNA topoisomerase 4 in hospital methicillin-resistant Staphylococcus aureus 522/11 using kDNA as substrate at 32 ug/ml after 1 hr using ethidium bromide staining by agarose gel electrophoresis; type: protein-complex assay
[20] = molecular target: T1, Topoisomerase IV (Staphylococcus aureus); assay: Inhibition of decatenation activity of DNA topoisomerase 4 in Staphylococcus aureus ATCC 6538 using kDNA as substrate at 1 to 4 ug/ml […] using ethidium bromide staining by agarose gel electrophoresis; type: protein-complex assay
[21] = molecular target: T2, DNA topoisomerase 4 (Staphylococcus epidermidis); settings: 24/04, at 1 to 4 µg/mL
[22] = molecular target: T1, Topoisomerase IV (Staphylococcus aureus); assay: Inhibition of decatenation activity of DNA topoisomerase 4 in hospital methicillin-resistant Staphylococcus aureus 573/11 using kDNA as substrate at 32 ug/ml after 1 hr using ethidium bromide staining by agarose gel electrophoresis; type: protein-complex assay
[23] = molecular target: T2, DNA topoisomerase 4 (Staphylococcus epidermidis); assay: Inhibition of decatenation activity of DNA topoisomerase 4 in hospital methicillin-resistant Staphylococcus epidermidis 23/04 using kDNA as substrate at 32 ug/ml after 1 hr using ethidium bromide staining by agarose gel electrophoresis; type: protein assay
[24] = molecular target: T2, DNA topoisomerase 4 (Staphylococcus epidermidis); assay: Inhibition of decatenation activity of DNA topoisomerase 4 in hospital methicillin-resistant Staphylococcus epidermidis 31/04 using kDNA as substrate at 32 ug/ml after 1 hr using ethidium bromide staining by agarose gel electrophoresis; type: protein assay

SMILES | MIC [1] [µg/mL] | EC50 (Coxsackievirus B5) [µM] | inhibition at 4 µg/mL [2] [%] | inhibition [3] | inhibition [4] | inhibition [5] | IC50 [6] [µg/mL] | IC50 [7] [µg/mL] | inhibition [8] | inhibition [9] | inhibition at 4 µg/mL [10] [%] | inhibition [11] | inhibition [12] | inhibition [13] | inhibition [14] | inhibition [15] | inhibition [16] | IC50 [17] [µg/mL] | inhibition [18] | inhibition [19] | also measured
FC(F)(F)c1cccc(NC(S)=Nc2ccc(Cl)c(Cl)c2)c1 | 2 (≈ 5.48 µM) | > 16 |  |  |  |  |  |  |  |  |  |  |  |  |  |  |  |  |  |  | 
FC(F)(F)c1cccc(NC(=S)Nc2ccc(Cl)cc2)c1 | 16 (≈ 48.4 µM) | > 11 |  |  |  |  |  |  |  |  |  |  |  |  |  |  |  |  |  |  | 
FC(F)(F)c1cccc(NC(=S)NCCc2ccccc2)c1 | 8 (≈ 24.7 µM) | > 46 |  |  |  |  |  |  |  |  |  |  |  |  |  |  |  |  |  |  | 
Fc1cccc(NC(=S)Nc2cccc(C(F)(F)F)c2)c1 | 8 (≈ 25.5 µM) | > 20 |  |  |  |  |  |  |  |  |  |  |  |  |  |  |  |  |  |  | 
O=C(O)c1cn(C2CC2)c2cc(N3CCNCC3)c(F)cc2c1=O [CIPROFLOXACIN] | 32 (≈ 96.6 µM) |  | 21.3 | Active | Active | Active | 22.1 (≈ 66.8 µM) | 6.81 (≈ 20.6 µM) | Active | Active | 18.7 | Active | Active | Active | Active | Active | Active | 42.8 (≈ 129 µM) | Active | Active | inhibition [20]: Active; inhibition [21]: Active; inhibition [22]: Active; inhibition [23]: Active; inhibition [24]: Active
FC(F)(F)c1cccc(NC(S)=NCc2ccccc2)c1 | 16 (≈ 51.6 µM) | > 35 |  |  |  |  |  |  |  |  |  |  |  |  |  |  |  |  |  |  | 
Fc1ccc(NC(=S)Nc2cccc(C(F)(F)F)c2)cc1Cl | 1 (≈ 2.87 µM) | > 20 | 95.2 | Active | Active | Active | 1.18 (≈ 3.38 µM) | 1.35 (≈ 3.87 µM) | Active | Active | 77.1 | Active | Active | Active | Active | Active | Active | 2.01 (≈ 5.76 µM) | Active | Active | inhibition [20]: Active; inhibition [21]: Active; inhibition [22]: Active; inhibition [23]: Active; inhibition [24]: Active
FC(F)(F)c1cccc(NC(=S)Nc2cccc(Br)c2)c1 | 2 (≈ 5.33 µM) | > 14 | 87 | Active | Active | Active | 3.76 (≈ 10 µM) | 3.91 (≈ 10.4 µM) | Active | Active | 70.1 | Active | Active | Active | Active | Active | Active | 3.13 (≈ 8.34 µM) | Active | Active | inhibition [20]: Active; inhibition [21]: Active; inhibition [22]: Active; inhibition [23]: Active; inhibition [24]: Active
